Results on 2 compounds are retold here after ChEMBL document CHEMBL3860103, “Antibacterial and Antibiofilm Activity of Cationic Small Molecules with Spatial Positioning of Hydrophobicity: An in Vitro and in Vivo Evaluation” (J Med Chem, 2016).

SMILES strings stand for the structures. Active and inactive are the calls of the source. No cut-off for these calls is given here.

As usually defined, the HC50 is the concentration giving 50% haemolysis. The MIC is the lowest concentration found to suppress growth. For orientation: LD50 means the dose at which mortality reaches 50%.

The test system of data set [1] is Mus musculus. The data set can be described thus: Toxicity in topically dosed mouse assessed as induction of less fur appearance at 200 mg/kg after 14 days by OECD425 guidelines based method. Conditions: in vivo, topical_or_ocular, 336 h. In kind it is organism-based.
Data set [2] in a line: Induction of hemolysis in human RBC incubated for 1 hr. Conditions: red blood cells. In kind it is cell-based, Erythrocyte. An outline of the steps:
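Washed human RBCs from heparinized blood, 5 vol% in PBS, mixed 3:1 with serially diluted compounds; 1 h at 37 °C. Centrifuged; supernatant A540 read. Hemolysis % = (A−A0)/(Atotal−A0)×100, with water as 0% and 0.1 vol% Triton X-100 as full lysis.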

A short description of data set [3]: Induction of membrane hydration changes in Laurdan dye containing DPPG:DPPE (88:12) liposomes assessed as reduction in general polarization at 25 to 100 ug/ml by luminescence spectrometry. Format: physicochemical. An outline of the steps:
(§1)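 Liposomes of 0.5 mM DPPG:DPPE (88:12) or 0.5 mM DPPC with Laurdan (lipid:dye 100:1), hydrated in PBS pH 7.4, 10 freeze–thaw cycles, sonicated 15 min at 70 °C. Compounds added in PBS (lipid:compound 7.4:1), tested at 25, 50, 100 µg/mL; emission at 440 and 490 nm (ex 350 nm), 37 °C. GP = (I440−I490)/(I440+I490).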

Data set [4] relates to Escherichia coli. The data set can be described thus: Induction of membrane depolarization in Escherichia coli at 32 ug/ml after 0 to 20 mins by […] dye based assay. Format: functional. Summed up: (§2)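 Membrane-potential dye DiSC3(5) taken up by S. aureus or E. coli; depolarization followed as rise in dye fluorescence after adding compounds at 32 µg/mL.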
Data set [5] is described as follows: Toxicity in HEK293 cells assessed as induction of cell death at 64 ug/ml incubated for 24 hrs by calcein AM and propidium iodide dye based fluorescence microscopy. The following applies: human, hek293, 24 h. Summed up: (§3)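 HEK 293 cells seeded ~10^4 cells/well, treated with compounds for 24 h (16, 32 or 64 µg/mL); 0.1% Triton X positive, untreated negative control. Stained with calcein AM (2 µM) and PI (4.5 µM) 15 min at 37 °C, 5% CO2; imaged by fluorescence microscopy, 20X objective.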

For data set [6], the system named is Staphylococcus aureus. The data set can be described thus: Antibacterial activity against methicillin-resistant Staphylococcus aureus incubated for 24 hrs. In kind it is functional. Summed up: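 MRSA (ATCC 33591) from a 6 h culture (~10^9 CFU/mL), diluted to ~10^5 CFU/mL in medium. Compounds in water, 2-fold serial dilutions, combined with the bacteria at 1:3 by volume and incubated 24 h at 37 °C. OD600 read. MIC is the lowest concentration whose OD matches the media-only control. Triplicate wells; experiments repeated at least twice.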

A short description of data set [7]: Selectivity index, ratio of HC50 for induction of hemolysis in human RBC to MIC for Staphylococcus aureus.
Data set [8] can be described thus: Toxicity in HEK293 cells assessed as cell density level at 16 ug/ml incubated for 24 hrs by calcein AM and propidium iodide dye based fluorescence microscopy. Conditions: human, hek293, 24 h. An outline of the steps: as §3
Data set [9] has as its system Staphylococcus aureus. The data set can be described thus: Induction of membrane permeabilization in Staphylococcus aureus at 32 ug/ml after 0 to 20 mins by propidium iodide dye based assay. Format: functional. An outline of the steps: (§4)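 Membrane permeabilization of S. aureus or E. coli followed as increase in propidium iodide fluorescence after adding compounds at 32 µg/mL.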

Data set [10] relates to Escherichia coli. As to the kind of experiment: Antibacterial activity against Escherichia coli incubated for 24 hrs. Format: functional. An outline of the steps: (§5)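 Broth microdilution: 6 h cultures diluted to ~10^5 CFU/mL in medium; compounds 2-fold serially diluted in water, mixed 1:3 with bacterial suspension. Incubated 24 h, 37 °C; OD600 read. MIC = concentration with OD similar to medium-only control. Triplicate wells, experiments repeated at least twice.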

The subject of data set [11] is Staphylococcus aureus. The data set can be described thus: Antibacterial activity against Staphylococcus aureus incubated for 24 hrs. In kind it is functional. An outline of the steps: as §5
The test system of data set [12] is Staphylococcus aureus. The data set can be described thus: Induction of biofilm disruption in Staphylococcus aureus after 24 hrs by confocal laser-scanning microscopy. Format: functional. An outline of the steps:
(§6)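 Biofilms grown on glass coverslips from ~10^5 CFU/mL: S. aureus in nutrient medium + 1% glucose + 1% NaCl, 24 h; E. coli in M9 + 0.5% glycerol + 0.02% casamino acid, 72 h; stationary, 37 °C. After PBS wash, treated 24 h at 37 °C with 32 µg/mL in the same medium; media-only control. Stained with SYTO 9 (5 µM), imaged by confocal microscopy.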

Data set [13] in a line: Induction of membrane hydration changes in Laurdan dye containing DPPC liposomes assessed as reduction in general polarization at 25 to 100 ug/ml by luminescence spectrometry. In kind it is physicochemical. Summed up: as §1
Data set [14] has as its system Escherichia coli. The data set can be described thus: Induction of membrane permeabilization in Escherichia coli at 32 ug/ml after 0 to 20 mins by propidium iodide dye based assay. Format: functional. Summed up:
as §4

The nature of data set [15]: Selectivity index, ratio of HC50 for induction of hemolysis in human RBC to MIC for Escherichia coli.
The test system of data set [16] is Mus musculus. As to the kind of experiment: Toxicity in topically dosed mouse assessed as induction of skin darkening at 200 mg/kg after 14 days by OECD425 guidelines based method. The following applies: in vivo, topical_or_ocular, 336 h. Format: organism-based.
The nature of data set [17]: Toxicity in HEK293 cells assessed as induction of cell death at 32 ug/ml incubated for 24 hrs by calcein AM and propidium iodide dye based fluorescence microscopy. Conditions: human, hek293, 24 h. Summed up:
as §3

Data set [18] relates to Staphylococcus aureus. As to the kind of experiment: Induction of membrane depolarization in Staphylococcus aureus at 32 ug/ml after 0 to 20 mins by […] dye based assay. Format: functional. Summed up: as §2
Data set [19] deals with Escherichia coli. As to the kind of experiment: Induction of biofilm disruption in Escherichia coli assessed as mature biofilm thickness at 32 ug/ml after 24 hrs by SYTO 9 dye based confocal laser-scanning microscopy (reference value: 14 to 18 um). Format: functional. Summed up: as §6
The subject of data set [20] is Staphylococcus aureus. As to the kind of experiment: Induction of biofilm disruption in Staphylococcus aureus assessed as reduction in log bacterial burden at 32 ug/ml after 24 hrs by confocal laser-scanning microscopy. Format: functional. An outline of the steps: (§7)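 Established coverslip biofilms (S. aureus 24 h in nutrient medium + 1% glucose + 1% NaCl; E. coli 72 h in M9 + 0.5% glycerol + 0.02% casamino acid; 37 °C) washed, then exposed to 32 µg/mL for 24 h at 37 °C. Matrix dissolved with trypsin-EDTA, serially diluted, plated on nutrient agar; viability as log10 CFU/mL versus media-only control.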

Data set [21] has as its system Staphylococcus aureus. As to the kind of experiment: Antibacterial activity against Staphylococcus aureus infected in BALB/c mouse model of superficial skin infection and biofilm formation assessed as reduction in bacterial load in skin at 40 mg/kg applied topically once daily for 4 days and measured 18 hrs after last dose. In kind it is functional. Summed up: (§8)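 Female BALB/c mice (6–8 weeks, 18–22 g) made neutropenic with cyclophosphamide i.p. (150 mg/kg, then 100 mg/kg 3 days later), anesthetized, backs shaved, wounded and infected with MRSA ATCC 33591. After 24 h biofilm formation, 40 mg/kg applied topically to wound once daily for 4 days (n = 5/group; untreated control). Skin collected 18 h after last dose for CFU/g; portions formalin-fixed for SEM.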

A short description of data set [22]: Toxicity in topically dosed mouse by OECD425 guidelines based method. In kind it is organism-based. Conditions: in vivo, topical or ocular.
Data set [23] deals with Staphylococcus aureus. The data set can be described thus: Induction of biofilm disruption in Staphylococcus aureus assessed as mature biofilm thickness at 32 ug/ml after 24 hrs by SYTO 9 dye based confocal laser-scanning microscopy (reference value: 14 to 18 um). Format: functional. Summed up: as §6
The test system of data set [24] is Mus musculus. The data set can be described thus: Toxicity in topically dosed mouse assessed as induction of abnormal skin reaction at 200 mg/kg by OECD425 guidelines based method. Format: organism-based. Conditions: in vivo, topical_or_ocular.
The subject of data set [25] is Staphylococcus aureus. As to the kind of experiment: Antibacterial activity against Staphylococcus aureus infected in BALB/c mouse model of superficial skin infection and biofilm formation assessed as reduction in bacterial load in skin at 40 mg/kg applied topically once daily for 4 days and measured 18 hrs after last dose by FEI field emission scanning electron microscopy relative to un-treated control. Format: functional, organism-based. Summed up:
as §8

The subject of data set [26] is Mus musculus. The data set can be described thus: Toxicity in topically dosed mouse assessed as induction of inflammation at 200 mg/kg by OECD425 guidelines based method. In kind it is organism-based. Conditions: in vivo, topical_or_ocular.
Data set [27] has as its system Staphylococcus aureus. The data set can be described thus: Antibacterial activity against Staphylococcus aureus infected in BALB/c mouse model of superficial skin infection and biofilm formation assessed as reduction in bacterial load in skin at 40 mg/kg applied topically once daily for 4 days and measured 18 hrs after last dose relative to un-treated control. In kind it is functional. The arrangement: scale not given: the % may be the effect or the level left. An outline of the steps:
as §8

Data set [28] deals with Escherichia coli. As to the kind of experiment: Induction of biofilm disruption in Escherichia coli assessed as reduction in log bacterial burden at 32 ug/ml after 72 hrs by confocal laser-scanning microscopy. In kind it is functional. The following applies: in the assay text read “after 24 hrs” for “after 72 hrs”. An outline of the steps: as §7

Turning to `CCCCCCCCCCNC(=O)C[N+](C)(C)CCCC[N+](C)(C)CC(=O)NCCCCCCCCCC.[Br-].[Br-]`, the Activity entry is given as “Toxic” in the data set with Mus musculus [1]; “Active” in [3]; “Toxic” in [5]; “Toxic” in [8]; “Active” in data set [13]; “Toxic” in the data set on Mus musculus [16]. In data set [17], the Activity result is reported as “Toxic”. In addition, the HC50 at 1 h in data set [2] was determined as 60 µg/mL. Besides, the result with Escherichia coli [4], in the data set with Staphylococcus aureus [9], in the data set with Escherichia coli [14] and in the data set on Staphylococcus aureus [18] was Active. In addition, the minimum inhibitory concentration (MIC) against Staphylococcus aureus [6], in the data set with Escherichia coli [10] and with Staphylococcus aureus [11] was 2 µg/mL in each case. Also, the Selectivity Index in data set [7] and in [15] was 30 in each case. Also, the MBEC in the data set on Staphylococcus aureus [12] was 31.2 to 62.5 µg/mL.
Regarding `CCCCCCNC(=O)C[N+](C)(C)CCCCCCCCCCCC[N+](C)(C)CC(=O)NCCCCCC.[Br-].[Br-]`, the Activity is 2 - 3 um with Escherichia coli [19]; 5.3 log10CFU/g with Staphylococcus aureus [21]; “Active” in [3]; 2 - 3 um in the data set on Staphylococcus aureus [23]; “Non-Toxic” in data set [5]; “Non-Toxic” in data set [8]. Further, the Activity entry with Mus musculus [24] was “Non-Toxic”; with Mus musculus [26], “Non-Toxic”; in the data set on Staphylococcus aureus [27], >99.999%; in data set [17] it was “Non-Toxic”. The compound further returned an HC50 at 1 h in data set [2] of 805 µg/mL. Besides, the FC in the data set with Staphylococcus aureus [20] is given as 9.2; with Escherichia coli [28], 7.1. For the same compound, the result with Escherichia coli [4], with Staphylococcus aureus [25], in the data set on Staphylococcus aureus [9], with Escherichia coli [14] and in the data set on Staphylococcus aureus [18] was Active. In addition, the median lethal dose (LD50) in data set [22] is > 200 mg/kg. For the same compound, the minimal inhibitory concentration (MIC) in the data set with Staphylococcus aureus [6] was found to be 2 µg/mL; against Escherichia coli [10], 2 µg/mL; in the data set on Staphylococcus aureus [11], 1 µg/mL. Further, the Selectivity Index in [7] came out at 805; in data set [15] it was 402. Further, the MBEC in the data set on Staphylococcus aureus [12] fell in the range of 31.2 to 62.5 µg/mL.
